Source: ChEMBL document CHEMBL1687785, “ampG gene of Pseudomonas aeruginosa and its role in β-lactamase expression” (2010)

Tests used:
[1] = molecular target: Beta-lactamase (Pseudomonas aeruginosa (strain ATCC 15692 / PAO1 / 1C / PRS 101 / LMG12228)) (UniProt P24735); test: Activity of ampG deficient Pseudomonas aeruginosa PAO1 AmpC assessed as nitrocefin hydrolyzed per mg of protein at 1 ug/ml by UV spectrophotometry
Outline: (§1)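 P. aeruginosa cells induced 2 h with cefoxitin (1, 10 or 25 μg/ml; uninduced control). Crude extracts prepared by sonication. β-Lactamase measured by UV spectrophotometry with 100 μM nitrocefin as substrate. Specific activity given as nmol nitrocefin hydrolyzed per min per mg protein at 30°C, with protein by BCA against BSA standard. Triplicate inductions, averaged.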

[2] = molecular target: Beta-lactamase (Pseudomonas aeruginosa (strain ATCC 15692 / PAO1 / 1C / PRS 101 / LMG12228)) (UniProt P24735); test: Activity of Pseudomonas aeruginosa PAO1 AmpC assessed as nitrocefin hydrolyzed per mg of protein at 10 ug/ml by UV spectrophotometry; outline: as §1
[3] = molecular target: Beta-lactamase (Pseudomonas aeruginosa (strain ATCC 15692 / PAO1 / 1C / PRS 101 / LMG12228)) (UniProt P24735); test: Activity of ampD, […], ampDh2 deficient Pseudomonas aeruginosa PAO1 AmpC assessed as nitrocefin hydrolyzed per mg of protein at 10 ug/ml by UV spectrophotometry; outline: as §1
[4] = molecular target: Beta-lactamase (Pseudomonas aeruginosa (strain ATCC 15692 / PAO1 / 1C / PRS 101 / LMG12228)) (UniProt P24735); test: Activity of ampG deficient Pseudomonas aeruginosa PAK AmpC at 50 ug/ml assessed as nitrocefin substrate hydrolysis per mg of protein after 2 hrs by UV spectrophotometry
Outline: (§2)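 P. aeruginosa cells induced 2 h with […] cefoxitin. Crude sonicated extracts assayed by UV spectrophotometry with 100 μM nitrocefin substrate. Specific activity is nmol nitrocefin hydrolyzed per min per mg protein at 30°C, with protein by BCA against BSA standard. Triplicate inductions, averaged.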

[5] = molecular target: Beta-lactamase (Pseudomonas aeruginosa (strain ATCC 15692 / PAO1 / 1C / PRS 101 / LMG12228)) (UniProt P24735); test: Activity of Pseudomonas aeruginosa PAK AmpC assessed as nitrocefin hydrolyzed per mg of protein at 25 ug/ml by UV spectrophotometry; outline: as §1
[6] = molecular target: Beta-lactamase (Pseudomonas aeruginosa (strain ATCC 15692 / PAO1 / 1C / PRS 101 / LMG12228)) (UniProt P24735); test: Activity of Pseudomonas aeruginosa PAO1 AmpC at 50 ug/ml assessed as nitrocefin substrate hydrolysis per mg of protein after 2 hrs by UV spectrophotometry; outline: as §2
[7] = molecular target: Beta-lactamase (Pseudomonas aeruginosa (strain ATCC 15692 / PAO1 / 1C / PRS 101 / LMG12228)) (UniProt P24735); test: Activity of Pseudomonas aeruginosa PAO1 AmpC assessed as nitrocefin hydrolyzed per mg of protein at 1 ug/ml by UV spectrophotometry; outline: as §1
[8] = molecular target: Beta-lactamase AmpC (Enterobacter cloacae) (UniProt P05364); test: Activity of tetracycline resistant Escherichia coli SNO301-1 AmpC harboring pEC1C carrying ampC, ampR from Enterobacter cloacae at 50 ug/ml assessed as nitrocefin substrate hydrolysis per mg of protein after 2 hrs by UV spectrophotometry
Chain of Beta-lactamase AmpC (Enterobacter cloacae) (P05364 whole entry, looked up): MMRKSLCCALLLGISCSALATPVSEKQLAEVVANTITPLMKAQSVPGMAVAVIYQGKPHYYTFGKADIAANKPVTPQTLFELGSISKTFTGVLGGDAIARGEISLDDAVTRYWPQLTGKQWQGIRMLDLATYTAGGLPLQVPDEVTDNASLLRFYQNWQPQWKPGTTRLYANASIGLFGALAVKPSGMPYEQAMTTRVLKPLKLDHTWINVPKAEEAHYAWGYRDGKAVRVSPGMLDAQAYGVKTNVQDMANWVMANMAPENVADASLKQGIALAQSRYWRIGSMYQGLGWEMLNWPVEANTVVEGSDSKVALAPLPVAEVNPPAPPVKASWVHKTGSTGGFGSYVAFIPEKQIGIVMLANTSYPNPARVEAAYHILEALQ

[9] = molecular target: Beta-lactamase (Pseudomonas aeruginosa (strain ATCC 15692 / PAO1 / 1C / PRS 101 / LMG12228)) (UniProt P24735); test: Activity of Pseudomonas aeruginosa PAK AmpC assessed as nitrocefin hydrolyzed per mg of protein at 1 ug/ml by UV spectrophotometry; outline: as §1
[10] = molecular target: Beta-lactamase (Pseudomonas aeruginosa (strain ATCC 15692 / PAO1 / 1C / PRS 101 / LMG12228)) (UniProt P24735); test: Activity of ampD, […], ampDh2 and ampG deficient Pseudomonas aeruginosa PAO1 AmpC assessed as nitrocefin hydrolyzed per mg of protein at 25 ug/ml by UV spectrophotometry; outline: as §1
[11] = molecular target: Beta-lactamase (Pseudomonas aeruginosa (strain ATCC 15692 / PAO1 / 1C / PRS 101 / LMG12228)) (UniProt P24735); test: Activity of Pseudomonas aeruginosa PAK AmpC assessed as nitrocefin hydrolyzed per mg of protein at 10 ug/ml by UV spectrophotometry; outline: as §1
[12] = molecular target: Beta-lactamase (Pseudomonas aeruginosa (strain ATCC 15692 / PAO1 / 1C / PRS 101 / LMG12228)) (UniProt P24735); test: Activity of ampD, […], ampDh2 and ampG deficient Pseudomonas aeruginosa PAO1 AmpC assessed as nitrocefin hydrolyzed per mg of protein at 10 ug/ml by UV spectrophotometry; outline: as §1
[13] = molecular target: Beta-lactamase AmpC (Enterobacter cloacae) (UniProt P05364); test: Activity of gentamycin resistant Escherichia coli SNO301-1 AmpC harboring pEC1C carrying ampC, ampR from Enterobacter cloacae at 50 ug/ml assessed as nitrocefin substrate hydrolysis per mg of protein after 2 hrs by UV spectrophotometry
[14] = molecular target: Beta-lactamase (Pseudomonas aeruginosa (strain ATCC 15692 / PAO1 / 1C / PRS 101 / LMG12228)) (UniProt P24735); test: Activity of ampG deficient Pseudomonas aeruginosa PAO1 AmpC at 50 ug/ml assessed as nitrocefin substrate hydrolysis per mg of protein after 2 hrs by UV spectrophotometry; outline: as §2
[15] = molecular target: Beta-lactamase (Pseudomonas aeruginosa (strain ATCC 15692 / PAO1 / 1C / PRS 101 / LMG12228)) (UniProt P24735); test: Activity of ampG deficient Pseudomonas aeruginosa PAO1 AmpC assessed as nitrocefin hydrolyzed per mg of protein at 10 ug/ml by UV spectrophotometry; outline: as §1
[16] = molecular target: Beta-lactamase (Pseudomonas aeruginosa (strain ATCC 15692 / PAO1 / 1C / PRS 101 / LMG12228)) (UniProt P24735); test: Activity of ampD, ampDh2, ampDh3 and ampG deficient Pseudomonas aeruginosa PAO1 AmpC harboring pZY0901 conferring resistance to gentamycin at 50 ug/ml assessed as nitrocefin substrate hydrolysis per mg of protein after 2 hrs by UV spectrophotometry; outline: as §2
[17] = molecular target: Beta-lactamase AmpC (Enterobacter cloacae) (UniProt P05364); test: Activity of kanamycin resistant Escherichia coli SNO301-1 AmpC harboring pEC1C carrying ampC, ampR from Enterobacter cloacae at 50 ug/ml assessed as nitrocefin substrate hydrolysis per mg of protein after 2 hrs by UV spectrophotometry
[18] = molecular target: Beta-lactamase (Pseudomonas aeruginosa (strain ATCC 15692 / PAO1 / 1C / PRS 101 / LMG12228)) (UniProt P24735); test: Activity of ampG deficient Pseudomonas aeruginosa PAK AmpC assessed as nitrocefin hydrolyzed per mg of protein at 10 ug/ml by UV spectrophotometry; outline: as §1
[19] = molecular target: Beta-lactamase (Pseudomonas aeruginosa (strain ATCC 15692 / PAO1 / 1C / PRS 101 / LMG12228)) (UniProt P24735); test: Activity of ampG deficient Pseudomonas aeruginosa PAK AmpC harboring pZY0901 conferring resistance to gentamycin at 50 ug/ml assessed as nitrocefin substrate hydrolysis per mg of protein after 2 hrs by UV spectrophotometry; outline: as §2
[20] = molecular target: Beta-lactamase (Pseudomonas aeruginosa (strain ATCC 15692 / PAO1 / 1C / PRS 101 / LMG12228)) (UniProt P24735); test: Activity of ampD, ampDh2, ampDh3 and ampG deficient Pseudomonas aeruginosa PAO1 AmpC at 50 ug/ml assessed as nitrocefin substrate hydrolysis per mg of protein after 2 hrs by UV spectrophotometry; outline: as §2
[21] = molecular target: Beta-lactamase (Pseudomonas aeruginosa (strain ATCC 15692 / PAO1 / 1C / PRS 101 / LMG12228)) (UniProt P24735); test: Activity of Pseudomonas aeruginosa PAO1 AmpC assessed as nitrocefin hydrolyzed per mg of protein at 25 ug/ml by UV spectrophotometry; outline: as §1
[22] = molecular target: Beta-lactamase (Pseudomonas aeruginosa (strain ATCC 15692 / PAO1 / 1C / PRS 101 / LMG12228)) (UniProt P24735); test: Activity of ampG deficient Pseudomonas aeruginosa PAK AmpC assessed as nitrocefin hydrolyzed per mg of protein at 1 ug/ml by UV spectrophotometry; outline: as §1
[23] = molecular target: Beta-lactamase (Pseudomonas aeruginosa (strain ATCC 15692 / PAO1 / 1C / PRS 101 / LMG12228)) (UniProt P24735); test: Activity of ampD, […], ampDh2 deficient Pseudomonas aeruginosa PAO1 AmpC at 50 ug/ml assessed as nitrocefin substrate hydrolysis per mg of protein after 2 hrs by UV spectrophotometry; outline: as §2
[24] = molecular target: Beta-lactamase (Pseudomonas aeruginosa (strain ATCC 15692 / PAO1 / 1C / PRS 101 / LMG12228)) (UniProt P24735); test: Activity of ampD, […], ampDh2 deficient Pseudomonas aeruginosa PAO1 AmpC assessed as nitrocefin hydrolyzed per mg of protein at 25 ug/ml by UV spectrophotometry; outline: as §1
[25] = molecular target: Beta-lactamase (Pseudomonas aeruginosa (strain ATCC 15692 / PAO1 / 1C / PRS 101 / LMG12228)) (UniProt P24735); test: Activity of Pseudomonas aeruginosa PAK AmpC at 50 ug/ml assessed as nitrocefin substrate hydrolysis per mg of protein after 2 hrs by UV spectrophotometry; outline: as §2
[26] = molecular target: Beta-lactamase (Pseudomonas aeruginosa (strain ATCC 15692 / PAO1 / 1C / PRS 101 / LMG12228)) (UniProt P24735); test: Activity of ampG deficient Pseudomonas aeruginosa PAK AmpC assessed as nitrocefin hydrolyzed per mg of protein at 25 ug/ml by UV spectrophotometry; outline: as §1
[27] = molecular target: Beta-lactamase (Pseudomonas aeruginosa (strain ATCC 15692 / PAO1 / 1C / PRS 101 / LMG12228)) (UniProt P24735); test: Activity of ampD, […], ampDh2 deficient Pseudomonas aeruginosa PAO1 AmpC assessed as nitrocefin hydrolyzed per mg of protein at 1 ug/ml by UV spectrophotometry; outline: as §1
[28] = molecular target: Beta-lactamase (Pseudomonas aeruginosa (strain ATCC 15692 / PAO1 / 1C / PRS 101 / LMG12228)) (UniProt P24735); test: Activity of ampG deficient Pseudomonas aeruginosa PAK AmpC harboring pZY0908 conferring resistance to gentamycin at 50 ug/ml assessed as nitrocefin substrate hydrolysis per mg of protein after 2 hrs by UV spectrophotometry; outline: as §2
[29] = molecular target: Beta-lactamase (Pseudomonas aeruginosa (strain ATCC 15692 / PAO1 / 1C / PRS 101 / LMG12228)) (UniProt P24735); test: Activity of ampG deficient Pseudomonas aeruginosa PAO1 AmpC assessed as nitrocefin hydrolyzed per mg of protein at 25 ug/ml by UV spectrophotometry; outline: as §1
[30] = molecular target: Beta-lactamase (Pseudomonas aeruginosa (strain ATCC 15692 / PAO1 / 1C / PRS 101 / LMG12228)) (UniProt P24735); test: Activity of ampD, […], ampDh2 and ampG deficient Pseudomonas aeruginosa PAO1 AmpC assessed as nitrocefin hydrolyzed per mg of protein at 1 ug/ml by UV spectrophotometry; outline: as §1

Chain of Beta-lactamase (Pseudomonas aeruginosa (strain ATCC 15692 / PAO1 / 1C / PRS 101 / LMG12228)) (P24735 27-397 limits assumed): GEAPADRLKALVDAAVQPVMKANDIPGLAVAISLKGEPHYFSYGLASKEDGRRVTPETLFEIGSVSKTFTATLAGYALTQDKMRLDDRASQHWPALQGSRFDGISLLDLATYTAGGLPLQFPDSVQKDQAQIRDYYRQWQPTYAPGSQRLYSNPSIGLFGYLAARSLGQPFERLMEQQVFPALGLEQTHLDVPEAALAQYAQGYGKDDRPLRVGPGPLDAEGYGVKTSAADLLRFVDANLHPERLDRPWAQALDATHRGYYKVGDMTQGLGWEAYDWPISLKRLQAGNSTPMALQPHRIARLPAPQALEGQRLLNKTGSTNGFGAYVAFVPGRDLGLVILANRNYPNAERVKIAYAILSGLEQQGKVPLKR

CO[C@@]1(NC(=O)Cc2cccs2)C(=O)N2C(C(=O)O)=C(COC(N)=O)CS[C@@H]21
Activity [1]: 3 nmol/min | Activity [2]: 165 nmol/min | Activity [3]: 3010 nmol/min | Activity [4]: 0 nmol/min | Activity [5]: 1070 nmol/min | Activity [6]: 879 nmol/min | Activity [7]: 36 nmol/min | Activity [8]: 38 nmol/min | Activity [9]: 152 nmol/min | Activity [10]: 0 nmol/min | Activity [11]: 747 nmol/min | Activity [12]: 8 nmol/min | Activity [13]: 3250 nmol/min | Activity [14]: 0 nmol/min | Activity [15]: 10 nmol/min | Activity [16]: 8130 nmol/min | Activity [17]: 3600 nmol/min | Activity [18]: 5 nmol/min | Activity [19]: 2570 nmol/min | Activity [20]: 0 nmol/min | Activity [21]: 372 nmol/min | Activity [22]: 2 nmol/min | Activity [23]: 3440 nmol/min | Activity [24]: 3020 nmol/min | Activity [25]: 1220 nmol/min | Activity [26]: 0 nmol/min | Activity [27]: 2980 nmol/min | Activity [28]: 1300 nmol/min | Activity [29]: 0 nmol/min | Activity [30]: 4 nmol/min
